Screens deposited in PubChem by several laboratories.
In the library only some 2.6% were active in any assay of this set; here they are far more common.
HSF1 inh: HSF1 inhibition; NIH3T3-HGL HSE-luciferase, MG132-induced, luminescence 8 h; active compounds read low; activity change, negative = inhibition, % at 7.5 µM (by protocol); actives 0.77% (n = 300,000);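 active = more than half of replicate wells show activity change below -50%, luminescence cut by over half; inconclusive = some wells, but at most half, below -50%; inactive = no replicate well below -50%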;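 note: luciferase reports HSF-1 transcriptional activity via heat shock element; 0% = median of DMSO wells and -100% = zero luminescence signal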
Mdm2 ligase inh: inhibitors of human Mdm2 E3 ubiquitin ligase; signal enhancement, % at 5 µM; actives 0.11% (n = 210,000); cell-based MDM2 ubiquitination luciferase reporter, 2 h; 0 = plate control, 100 = twice control, blank-subtracted;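 active = signal enhancement of 30% or more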;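 note: luminescence tracks abundance of the self-degrading MDM2-luciferase fusion protein; higher signal means inhibition of MDM2 E3 ligase activity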
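Buffer or medium: Cells held in DMEM | Assay system: Stable mammalian line carrying autodegrading MDM2–luciferase fusion reporter | Quantity: 2000 cells/well | Times: 4 h settle plus 2 h compound, 37 °C | Doses: One concentration, 5 µM, with 0.2% DMSO | Technique: Luminescence with SteadyLite reagent, 15 min at room temperature | Benchmarks: Plate controls and plate blanks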
Rad51 HR inh: blocks human Rad51 in homologous recombination; actives 0.085% (n = 200,000); AID 1385; Q06609; hRad51 DNA strand exchange, fluorescence dequenching; inhibition, % at 10 µM;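 active = inhibition above 40% at the single screening dose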;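 note: 0% = DMSO control wells and 100% = blanks with heterologous ssDNA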
Target sequence (Q06609 whole entry, looked up): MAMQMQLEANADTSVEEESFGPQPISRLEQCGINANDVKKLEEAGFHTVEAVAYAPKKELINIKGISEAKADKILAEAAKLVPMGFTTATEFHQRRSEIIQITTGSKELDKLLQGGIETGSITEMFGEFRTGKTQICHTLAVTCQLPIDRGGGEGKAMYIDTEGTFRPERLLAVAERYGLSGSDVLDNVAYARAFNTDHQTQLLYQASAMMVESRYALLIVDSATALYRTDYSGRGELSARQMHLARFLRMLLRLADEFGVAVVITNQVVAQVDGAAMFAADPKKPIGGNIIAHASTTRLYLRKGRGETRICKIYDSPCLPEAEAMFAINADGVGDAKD
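Material: Human Rad51 nucleoprotein filaments preassembled on unlabelled ssDNA | Also added: Labelled 47-mer dsDNA for strand exchange | Dosing: Single dose, 10 µM final compound | Schedule: 30-min compound preincubation and 15-min exchange, both room temperature | Technique: Fluorescence dequenching at 485/520 nm | Measure: Percent inhibition relative to plate controls and blanks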
Hsp70 activator: switches on Hsp70 transcription | HeLa Hsp70 promoter luciferase reporter, luminescence; scaled: vehicle 0, proteasome-inhibitor control 100% | activation, % at 10 µM | actives 0.04% (n = 200,000) | AID 1203;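 active = activation above the mean across all tested compounds plus 3 SD, cutoff set per campaign, cut at about 5.5% in these data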;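 note: 100% = MG132 at 30 µM as the positive control and 0% = DMSO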
HSF1 activator: increases HSF-1 driven luciferase reporter signal | NIH3T3-HGL HSF-1 luciferase reporter, MG132, 8 h; 100% = twice DMSO control signal | activation, % at 9 µM | actives 1.7% (n = 300,000) | AID 504408;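 active = mean replicate activation of at least 50% with a set share of replicates each reaching 50%; inconclusive = only one of those two conditions met; inactive = mean below 50% and too few replicates reaching it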;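 note: 0% = median of the neutral control wells and 100% = twice that signal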
HSV augment: increases HSV replication in cells | HSV replication augmentation in cells, fold increase | maximum fold increase | actives 0.005% (n = 220,000) | AID 1956; in the data active = maximum fold increase above about 1.5; inconclusive = no clear call, values can overlap the other calls; tested in PC3 cells
* marks the source's active call; other numbers are inactive results; i = inactive; ? = inconclusive; / = not tested or not shown.

SMILES	HSF1 inh	Mdm2 ligase inh	Rad51 HR inh	Hsp70 activator	HSF1 activator	HSV augment
Cc1ccn2cc(CNS(=O)(=O)c3ccc4ccccc4c3)nc2c1	-3	/	/	/	-11	/
CCCCN1C(=O)/C(=C/C=C2\Oc3ccccc3N2CC)SC1=S	4	2	i	0	-15	i
CCNC(=O)COC(=O)c1sccc1C	/	-6	4	0	/	i
Cc1ccc(C(=O)Nc2cccc3ccccc23)cc1	20	/	/	/	27	/
O=C1NC(c2ccc(O)cc2)Nc2ccccc21 (stereo not drawn)	12	/	/	/	18	/
CCCS(=O)(=O)N1CCc2cc(OC)c(OC)cc2C1	-55*	-13	-1	0	-68	i
CN1CCN(Cn2cc(/C=C/C(=O)c3ccccc3)c3ccccc32)CC1	46	2	-3	0	87*	i
O=C(CCl)NC(Cc1ccccc1)c1ccccc1 (stereo not drawn)	-85*	-22	1	0	-88	i
O=S(=O)(Nc1cc2nc3ccccc3nc2n1Cc1ccccc1)c1ccc(Cl)cc1	78	7	-55	1	114*	/
COC(=O)c1cc(S(=O)(=O)C(C)C)c(S(C)=O)s1 (stereo not drawn)	53	-3	0	/	90*	i
Cc1cc(=O)oc2cc(OCC(=O)N3CCC(C(N)=O)CC3)ccc12	-1	/	/	/	20	/
Cc1ccc(C)c(N(CC(=O)NCCc2ccccc2)C(=O)CCC(=O)Nc2ccccn2)c1	-4	/	/	/	10	/
O=C(COc1ccc(Cl)cc1)Nc1ncc([N+](=O)[O-])s1	45	-41	-6	0	78*	i
Clc1ccccc1CSc1nnc(-c2ccncc2)o1	9	5	1	0	?	i
COc1cccc(N/C=C/c2onc(C)c2[N+](=O)[O-])c1	32	-12	-51	0	66*	i
CC(C)=CC(=O)Nc1ccc(Cl)cc1	27	-1	/	0	51*	i
O=C(NCCCN1CCOCC1)C1Cc2c(ccc3ccccc23)O1 (stereo not drawn)	2	-7	3	0	-3	i
COc1cc(/C=N/Nc2ccccc2[N+](=O)[O-])ccc1OC(=O)c1ccccc1F	9	-20	7	0	2	i
Cc1ccccc1C(=O)NCCSc1ccccc1	29	-13	3	0	54*	i
COC(=O)c1ccc(N2CCN(C)CC2)c(NC(=O)COc2ccccc2Cl)c1	7	/	/	/	12	/
CCOC(=O)c1c(C)sc2c1N(C(=O)CCl)c1cc(Cl)ccc1S2	67	3	10	0	79*	i
COCCNC(=O)CSc1c2c(nc3ccc(Cl)cc13)CCCC2	51	3	/	0	107*	i
O=C(/C=C/C(=O)N1CCc2ccccc2C1)N1CCc2ccccc2C1	0	/	9	/	0	i
Cc1ccc(C)c(CSC2=NCCN2S(=O)(=O)c2ccccc2)c1	4	/	/	/	0	/
Cn1c(=O)n(C)c2cc(N3CCOCC3)c(NC(=O)c3cccc(Cl)c3)cc21	-4	/	/	/	3	/
SMILES	HSF1 inh	Mdm2 ligase inh	Rad51 HR inh	Hsp70 activator	HSF1 activator	HSV augment
Cc1cc(C)c(C(=O)NC2CCCc3c2cnn3-c2ccc(C)c(C)c2)c(=O)[nH]1 (stereo not drawn)	3	/	/	/	19	/
COc1ccc(-c2csc(COC(=O)C(C)(C)C)n2)cc1	14	-8	6	/	35	i
O/N=C/c1ccc(OCc2ccccc2F)c(Cl)c1	41	-42	9	0	84*	i
Cc1cnc(NC(=O)Cc2c[nH]c3ccccc23)s1	16	-20	-2	0	14	i
CCOC(=O)CSc1nc2ccc(C)cc2cc1C#N	32	-2	9	1	68*	i
N/C(=N\OC(=O)COc1ccc2ccccc2c1Br)c1cccnc1	10	/	/	0	41	i
COc1ccc(C(CC(=O)O)NS(=O)(=O)c2ccc3c(c2)N(C(C)=O)CC(C)O3)cc1 (stereo not drawn)	-2	/	/	/	-5	/
CCCCC(Nc1ncnc2ccccc12)C(=O)O (stereo not drawn)	-7	1	73*	0	-12	i
CCOC(=O)c1c(C)n(CCOc2ccccc2)c2ccc(O)cc12	28	/	/	/	69*	/
Clc1ccc(C2=CSC3=NCCN23)c(Cl)c1	-1	/	/	/	-3	/
CCOC(=O)c1c(C)[nH]c(C(=O)OCC(=O)N2c3ccccc3CC2C)c1C (stereo not drawn)	3	-26	-1	0	6	i
CSc1nsc(SCC(=O)NCc2ccc(C)cc2)n1	-79*	/	/	/	-84	/
CCOc1c(C)cc(S(=O)(=O)NCc2cccnc2)c(C)c1C	-56*	/	/	/	-66	/
CCOc1ccc(C2=Nc3ccc(Br)cc3C(c3ccc(N4CCOCC4)cc3)=NN2)cc1	17	-4	2	0	58*	i
CCCCC(CCC(=O)Nc1cccc([N+](=O)[O-])c1)C(=O)O (stereo not drawn)	-4	-10	/	/	-13	i
CNC(=O)Cn1nc(C)c2ccccc2c1=O	-78*	-80	4	0	-82	i
CC1CN(C(=S)NC(=O)C2CCCCC2)CC(C)O1 (stereo not drawn)	12	-3	-4	0	52*	i
COc1cccc(NC(=O)CCNS(=O)(=O)c2cccc3nonc23)c1	-13	/	/	/	-13	/
O=C(Nc1ccc2ccccc2n1)c1ccccc1Br	34	/	/	/	71*	/
Cc1c(Cl)cccc1NC(=O)CSc1nncn1-c1cccnc1	1	/	/	/	3	/
CCc1cccc(CC)c1NC(=O)COC(=O)CC1c2ccccc2CCN1S(=O)(=O)c1ccc(F)cc1 (stereo not drawn)	31	-11	3	0	62*	i
